In brackets after ≈: the same amount, converted by molar mass.
Tests used:
[1] = test system: S. epidermidis 126 (hGISE clinical isolate); experiment: Broth microdilution MIC/MBC, clinical isolate; type: cell-based, Staphylococcus epidermidis; settings: for MIC: Staphylococcus epidermidis
[2] = test system: S. epidermidis; experiment: Antibiotics combined with plantaricins, summary statements; type: cell-based, Staphylococcus epidermidis; settings: summary in abstract/discussion; PlnEF with antibiotic; strain not specified
Outline: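 Broth microdilution with S. epidermidis grown overnight in LB at 37 °C with shaking and adjusted by viable count. Twofold antibiotic series: vancomycin and teicoplanin 0.097–50 μg/ml, gentamicin 0.0097–5 μg/ml, tetracycline 0.016–8 μg/ml. Each well also held a fixed paired plantaricin at 12.5 or 6.25 μM, each partner peptide equimolar. MIC/MBC read after 20 h.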

[3] = test system: Staphylococcus epidermidis ATCC 12228; settings: for reduction of the MIC of the antibiotic in the presence of PlnJK: 12.5 μM PlnJK with antibiotic versus antibiotic alone
[4] = test system: Staphylococcus epidermidis ATCC 12228; experiment: microbe, parasite or virus in culture; settings: ATCC12228
[5] = 12.5 μM PlnEF with antibiotic versus antibiotic alone

| reduction of the MIC of the antibiotic in the presence of PlnEF [1, 5] [fold] | MIC [1] [µg/mL] | reduction of the MIC of the antibiotic in the presence of PlnJK [3] | MIC [4] [µg/mL] | reduction of the MIC of the antibiotic in the presence of PlnEF [3, 5] [fold] | Molecule | reduction of the MBC of the antibiotic in the presence of PlnEF [1, 5] [fold] | enhancement of the effects of the antibiotic by plantaricin [2] [fold] | MBC [4] [µg/mL] |
| --- | --- | --- | --- | --- | --- | --- | --- | --- |
| 500 | > 5 | approximately sevenfold | 0.31 (≈ 0.649 µM) |  | CNC(C)C1CCC(N)C(OC2C(N)CC(N)C(OC3OCC(C)(O)C(NC)C3O)C2O)O1 (stereo not drawn) [Gentamicin] | 260 | > 500 |  |
| 125 | ≥ 2 |  |  | 500 | CN(C)[C@@H]1C(O)=C(C(N)=O)C(=O)[C@@]2(O)C(O)=C3C(=O)c4c(O)cccc4[C@@](C)(O)[C@H]3C[C@@H]12 [Tetracycline] |  | > 500 |  |
|  |  |  | 3.1 (≈ 2.14 µM) |  | CN[C@H](CC(C)C)C(=O)N[C@H]1C(=O)N[C@@H](CC(N)=O)C(=O)N[C@H]2C(=O)N[C@H]3C(=O)N[C@H](C(=O)N[C@H](C(=O)O)c4cc(O)cc(O)c4-c4cc3ccc4O)[C@H](O)c3ccc(c(Cl)c3)Oc3cc2cc(c3O[C@@H]2O[C@H](CO)[C@@H](O)[C@H](O)[C@H]2O[C@H]2C[C@](C)(N)[C@H](O)[C@H](C)O2)Oc2ccc(cc2Cl)[C@H]1O [Vancomycin] |  | > 30 | 6.25 (≈ 4.31 µM) |
|  |  | twofold |  |  | Teicoplanin |  | > 30 |  |

From paper PMC6393846 (Future Microbiology, 2019)
